From ChEMBL document CHEMBL2385016, “Inhibition of VEGF expression in cancer cells and endothelial cell differentiation by synthetic stilbene derivatives” (Bioorg Med Chem, 2013)
pIC50: −log10 of the molar value. Values after ≈ are worked out from the molar mass of the structure shown. Active and inactive are the calls of the source. No cut-off for these calls is given here.

Experiments:
[1] = system: HT-29; test: Antiproliferative activity against human HT-29 cells after 3 days by MTT assay; format: functional, cell-based; conditions: HT-29, 72 h
Method in brief: (§1)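 MTT dye reduction. 3×10^3 BAE cells (collagenase-isolated) or 5×10^3 HT-29 cells per well in DMEM with 10% FBS, exposed to serial dilutions for 3 days at 37 °C, 5% CO2. MTT (5 mg/ml in PBS) added for 4 h, formazan dissolved in 0.04 N HCl/2-propanol, absorbance at 550 nm. Triplicate; IC50 is the concentration giving 50% survival. Compounds from 10 mg/mL DMSO stocks.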

[2] = Antiangiogenic activity against BAEC assessed as inhibition of tube formation after 7 hrs by matrigel assay; format: functional; conditions: Bos taurus
Method in brief: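 Wells coated with Matrigel (about 10.5 mg/mL), polymerized at least 30 min at 37 °C. 5×10^4 BAE cells seeded in DMEM with a range of compound concentrations. Incubated 7 h at 37 °C, 5% CO2, then viewed and photographed at 200×. Two observers scored tube formation. Value is the minimal concentration inhibiting differentiation.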

[3] = Antiproliferative activity against BAEC after 3 days by MTT assay; format: functional; conditions: Bos taurus, 72 h; method in brief: as §1
[4] = system: HT-29; test: Inhibition of VEGF protein production in human HT-29 cells at 20 ug/mL after 72 hrs by ELISA relative to control; values are per cent of control; conditions: HT-29, 72 h
[5] = system: HT-29; test: Inhibition of VEGF mRNA expression in human HT-29 cells at 20 ug/mL after 48 hrs by RT-PCR analysis relative to control; values are per cent of control; conditions: HT-29, 48 h
[6] = system: HT-29; test: Inhibition of VEGF protein production in human HT-29 cells at 10 ug/mL after 72 hrs by ELISA relative to control; values are per cent of control; conditions: HT-29, 72 h
[7] = system: HT-29; test: Inhibition of VEGF mRNA expression in human HT-29 cells at 10 ug/mL after 48 hrs by RT-PCR analysis relative to control; values are per cent of control; conditions: HT-29, 48 h
[8] = system: HT-29; test: Inhibition of VEGF protein production in human HT-29 cells at 10 ug/mL after 72 hrs by ELISA relative to control; format: functional
Method in brief: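 HT-29 cells at 70–80% confluence were serum-starved 24 h, then treated 72 h with compound in DMSO. VEGF secreted into culture supernatants was measured by human VEGF ELISA kit in ng/mL and compared with untreated and DMSO controls. At least three measurements per condition; mean ± SEM; one-sample t-tests.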

Oc1ccc(/C=C/c2ccccc2)cc1 [(E)-4-STYRYLPHENOL]
pIC50 [1]: 4.46
MIC [2]: 32 µM (≈ 6.28 µg/mL)
pIC50 [3]: 4.47

C=CCOc1ccc(/C=C/c2ccccc2)cc1
pIC50 [1]: 4.64
MIC [2]: 106 µM (≈ 25 µg/mL)
pIC50 [3]: < 3.40

Oc1ccc(/C=C/c2cc(O)cc(O)c2)cc1 [RESVERATROL]
pIC50 [1]: 3.96
MIC [2]: 54.8 µM (≈ 12.5 µg/mL)
pIC50 [3]: 4.32
level, % of control at 20 µg/mL [4]: 65%
level, % of control at 20 µg/mL [5]: 86%

Oc1ccccc1/C=C/c1ccccc1
pIC50 [1]: 3.95
MIC [2]: 32 µM (≈ 6.28 µg/mL)
pIC50 [3]: 3.97
level, % of control at 10 µg/mL [6]: 41%
level, % of control at 10 µg/mL [7]: 91%

Oc1cccc(/C=C/c2ccccc2)c1 [(E)-3-STILBENOL]
pIC50 [1]: 3.90
MIC [2]: 32 µM (≈ 6.28 µg/mL)
pIC50 [3]: 4.04

COc1ccc(/C=C/c2ccccc2)cc1
pIC50 [1]: 4.59
MIC [2]: 475 µM (≈ 99.9 µg/mL)
pIC50 [3]: 3.38

COc1ccccc1/C=C/c1ccccc1
inhibition [8]: Active
pIC50 [1]: 4.37
MIC [2]: 59.5 µM (≈ 12.5 µg/mL)
pIC50 [3]: 3.82
level, % of control at 10 µg/mL [7]: 70%

C=CCOc1ccccc1/C=C/c1ccccc1
pIC50 [1]: 4.26
MIC [2]: 53 µM (≈ 12.5 µg/mL)
pIC50 [3]: 3.50
level, % of control at 10 µg/mL [6]: 41%
level, % of control at 10 µg/mL [7]: 50%
